Measurements as given in ChEMBL document CHEMBL4819068, “Novel potent bifunctional carboxylesterase inhibitors based on a polyfluoroalkyl-2-imino-1,3-dione scaffold” (Eur J Med Chem, 2021).
pIC50: −log10 of the molar value.

Key:
[1] = Antioxidant activity assessed as trolox equivalent of ABTS radical cation scavenging activity incubated for 24 hrs by UV-Vis spectrophotometric analysis; format: functional
[2] = Acute toxicity in CD-1 mouse assessed as effect on mouse death at 900 mg/kg, ip measured after 14 days; format: organism-based; settings: in vivo, 336 h, time 14 day
Summary of the method: (§1)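 CD-1 mice given compound intraperitoneally in 2% (w/v) starch mucilage, three animals per dose group; lethality observed over 14 days; procedure based on OECD recommendations.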

[3] = Cytotoxicity against human FetMSC cells assessed as reduction in cell viability after 72 hrs by MTT assay; format: cell-based
Summary of the method: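 Human fetal MSC (bone-marrow fibroblast-like, nonimmortalized; ≤10–15 passages) grown in F12/DMEM with 10% FBS, 3 mM L-glutamine, penicillin/streptomycin. Seeded at 6×10^3 cells/well; after 24 h, medium replaced with compound at 100, 250, 500 μM for 72 h; controls 0.1% DMSO. MTT 0.5 mg/ml for 4 h, formazan dissolved in DMSO, read at 570 nm; control = 100%.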

Liver carboxylesterase 1 = molecular target: T1, Liver carboxylesterase 1 (Homo sapiens, UniProt P23141); assay: Inhibition of human recombinant CES1 expressed in baculovirus infected BTI insect cells using 4-NPA as substrate by spectrophotometric analysis
T1 sequence (P23141 whole entry): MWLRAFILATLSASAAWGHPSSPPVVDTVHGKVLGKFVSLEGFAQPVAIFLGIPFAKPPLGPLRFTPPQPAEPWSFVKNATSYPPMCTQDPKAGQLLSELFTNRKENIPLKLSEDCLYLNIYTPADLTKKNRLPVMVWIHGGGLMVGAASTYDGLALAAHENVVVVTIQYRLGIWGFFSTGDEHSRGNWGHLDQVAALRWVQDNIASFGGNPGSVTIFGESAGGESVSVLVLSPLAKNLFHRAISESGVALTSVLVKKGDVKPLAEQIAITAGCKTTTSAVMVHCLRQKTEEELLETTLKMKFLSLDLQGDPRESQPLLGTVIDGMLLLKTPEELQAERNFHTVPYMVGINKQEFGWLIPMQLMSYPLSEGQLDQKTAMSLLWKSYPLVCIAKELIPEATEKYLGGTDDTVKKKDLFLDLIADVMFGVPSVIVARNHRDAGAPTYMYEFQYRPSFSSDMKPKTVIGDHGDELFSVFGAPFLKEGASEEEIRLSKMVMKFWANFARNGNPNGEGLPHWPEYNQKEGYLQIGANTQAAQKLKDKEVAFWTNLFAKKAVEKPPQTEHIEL
Summary of the method: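 Recombinant hCES1 (baculovirus/BTI insect cells), 0.02 unit/mL, in 0.1 M K/Na phosphate pH 7.4, 25 °C; compound (DMSO, 2% v/v final) preincubated 10 min, then 1 mM 4-nitrophenyl acetate added; 4-nitrophenol release read at 405 nm against enzyme-free blank. IC50 from eight concentrations (10^-12–10^-4 M) relative to inhibitor-free control.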

[4] = Acute toxicity in ip dosed CD-1 mouse observed for 14 days; format: organism-based; settings: in vivo, time 14 day; summary of the method: as §1
[5] = Antioxidant activity assessed as decrease in ABTS radical cation scavenging activity incubated for 24 hrs by UV-Vis spectrophotometric analysis; format: functional
Cholinesterase = Cholinesterase (Equus caballus, UniProt P81908); assay: Inhibition of equine serum BuChE using […] as substrate preincubated for 10 mins followed by substrate addition by Ellman's method
Cholinesterase, sequence (P81908 whole entry): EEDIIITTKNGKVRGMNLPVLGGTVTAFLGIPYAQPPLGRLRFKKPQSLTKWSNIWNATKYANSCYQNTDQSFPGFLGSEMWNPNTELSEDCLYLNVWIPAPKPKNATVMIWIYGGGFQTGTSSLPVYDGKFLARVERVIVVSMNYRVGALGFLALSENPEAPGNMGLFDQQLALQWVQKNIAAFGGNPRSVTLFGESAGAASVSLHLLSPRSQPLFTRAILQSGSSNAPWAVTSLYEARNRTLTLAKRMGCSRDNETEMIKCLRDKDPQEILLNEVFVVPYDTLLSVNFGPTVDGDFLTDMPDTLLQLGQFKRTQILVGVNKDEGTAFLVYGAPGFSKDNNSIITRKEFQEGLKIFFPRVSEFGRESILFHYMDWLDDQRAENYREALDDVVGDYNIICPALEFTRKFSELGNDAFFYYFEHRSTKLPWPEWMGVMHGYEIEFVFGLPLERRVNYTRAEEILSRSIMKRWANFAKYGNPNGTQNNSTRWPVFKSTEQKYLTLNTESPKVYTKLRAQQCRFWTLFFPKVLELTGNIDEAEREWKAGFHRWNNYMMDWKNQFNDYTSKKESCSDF

Acetylcholinesterase = Acetylcholinesterase (Homo sapiens, UniProt P22303); assay: Inhibition of human erythrocyte AChE using acetylthiocholine iodide as substrate preincubated for 10 mins followed by substrate addition by Ellman's method
Acetylcholinesterase, sequence (P22303 whole entry): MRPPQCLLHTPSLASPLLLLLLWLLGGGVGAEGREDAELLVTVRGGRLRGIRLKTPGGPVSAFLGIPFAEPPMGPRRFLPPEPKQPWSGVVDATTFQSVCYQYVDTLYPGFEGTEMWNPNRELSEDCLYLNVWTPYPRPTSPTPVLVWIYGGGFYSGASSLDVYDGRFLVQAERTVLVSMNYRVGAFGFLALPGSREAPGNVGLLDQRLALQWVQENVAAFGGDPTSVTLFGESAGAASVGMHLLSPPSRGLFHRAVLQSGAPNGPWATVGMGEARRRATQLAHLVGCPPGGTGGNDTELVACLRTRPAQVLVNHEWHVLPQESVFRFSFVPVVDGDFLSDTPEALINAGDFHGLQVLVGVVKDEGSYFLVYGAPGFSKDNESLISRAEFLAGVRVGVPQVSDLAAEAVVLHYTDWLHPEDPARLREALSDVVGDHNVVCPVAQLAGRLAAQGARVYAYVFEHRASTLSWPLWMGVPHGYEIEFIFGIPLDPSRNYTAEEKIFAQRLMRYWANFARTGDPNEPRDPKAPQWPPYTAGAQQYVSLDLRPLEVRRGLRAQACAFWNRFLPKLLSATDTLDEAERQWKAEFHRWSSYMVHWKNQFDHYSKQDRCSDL

Liver carboxylesterase = molecular target: T2, Liver carboxylesterase (Sus scrofa, UniProt Q29550); assay: Inhibition of porcine liver carboxylesterase using 4-NPA as substrate preincubated for 10 mins followed by substrate addition by spectrophotometric analysis; format: tissue-based
T2 sequence (Q29550 whole entry): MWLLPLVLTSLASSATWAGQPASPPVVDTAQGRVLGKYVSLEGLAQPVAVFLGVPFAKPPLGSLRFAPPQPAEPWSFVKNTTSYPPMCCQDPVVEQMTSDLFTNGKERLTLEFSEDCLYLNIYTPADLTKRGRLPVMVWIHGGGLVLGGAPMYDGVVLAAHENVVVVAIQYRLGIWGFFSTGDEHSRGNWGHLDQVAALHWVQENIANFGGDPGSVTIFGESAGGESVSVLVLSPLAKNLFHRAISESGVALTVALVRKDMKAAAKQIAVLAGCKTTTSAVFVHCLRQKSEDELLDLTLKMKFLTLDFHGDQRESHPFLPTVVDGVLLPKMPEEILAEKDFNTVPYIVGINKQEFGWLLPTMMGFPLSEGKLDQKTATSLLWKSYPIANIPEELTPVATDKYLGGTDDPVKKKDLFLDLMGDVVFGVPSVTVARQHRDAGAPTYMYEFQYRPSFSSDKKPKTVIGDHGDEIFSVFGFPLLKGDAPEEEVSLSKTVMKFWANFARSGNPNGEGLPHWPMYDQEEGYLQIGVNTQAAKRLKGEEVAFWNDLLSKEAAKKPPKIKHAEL
Summary of the method: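 Porcine liver CES, 0.02 unit/mL, in 0.1 M K/Na phosphate pH 8.0, 25 °C; compound in DMSO (2% v/v final) preincubated 10 min, then 1 mM 4-nitrophenyl acetate; 4-nitrophenol read at 405 nm, enzyme-free blanks. Screening at 20 μM in three separate experiments; IC50 from eight concentrations between 10^-12 and 10^-4 M, residual activity relative to inhibitor-free control.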

CCOC(=O)/C(=N\Nc1ccc(C)cc1)C(=O)C(F)(F)F
Activity [1]: 0.95 | Activity [2]: Non-Toxic | pIC50 [3]: < 3.30 | pIC50 (Liver carboxylesterase 1): 8.53 | LD50 at 336 h [4]: 900 mg/kg | pIC50 [5]: 4.67 | pIC50 (Cholinesterase): 5.08 | pIC50 (Acetylcholinesterase): 5.14 | pIC50 (Liver carboxylesterase): 8.13
